Test results as given in ChEMBL document CHEMBL1157464, “1-[(3-Aryloxy-3-aryl)propyl]-1H-imidazoles, new imidazoles with potent activity against Candida albicans and dermatophytes. Synthesis, structure-activity relationship, and molecular modeling studies” (J Med Chem, 2008).
Converted amounts (≈) assume the structure as drawn.

How the values were obtained:
Arthrodermataceae [1] = assay: Antifungal activity against dermatophytes at 28 degC after 7 days by broth microdilution test; format: functional; details: 168 h
How it was run: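 Ten clinical isolates (two M. canis, five M. gypseum, three T. mentagrophytes) tested by NCCLS M38-A broth microdilution in MOPS-buffered RPMI 1640, pH 7.0, over 0.25–128 µg/mL. Conidial/hyphal suspension from PDA slants (28 °C, 7 days) adjusted to 65–70% transmittance at OD530, then diluted 1:50.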

[2] = Cytotoxicity against human U937 cells assessed as reduction of cell viability after 24 hrs by MTT assay; format: cell-based, U-937
How it was run: (§1)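 U937 and K562 cells, from ATCC, plated at 5 × 10^4/mL in phenol-red-free RPMI-1640 with 20% FBS and penicillin/streptomycin. Compounds added 2 h later at 25–100 µg/mL, then 24 h at 37 °C. MTT at 1 mg/mL for 3 h, formazan dissolved in isopropanol with 0.1 N HCl, absorbance read at 570 nm. CC50 is the concentration reducing viability by 50% versus the drug-free control.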

Candida albicans [3] = assay: Antifungal activity against Candida albicans ATCC 10261 at 35 degC after 48 hrs by broth microdilution test; format: functional; details: Candida albicans, ATCC 10261, 48 h; for MIC: read-out: MIC; for MIC50: read-out: MIC50; for MIC90: read-out: MIC90
How it was run: (§2)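 Broth microdilution per NCCLS M27-A2. Stocks in 100% DMSO, diluted in RPMI 1640 with 0.165 M MOPS at pH 7.0; final range 0.25–128 µg/mL. Inoculum 1000–5000 cells/mL from SDA subcultures. […] C. parapsilosis ATCC22019 served as QC strain.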

[4] = Cytotoxicity against human K562 cells after assessed as reduction of cell viability 24 hrs by MTT assay; format: cell-based; how it was run: as §1
Arthrodermataceae [5] = assay: Antifungal activity against dermatophytes at 28 degC after 48 to 96 hrs by broth microdilution test
Candida parapsilosis = assay: Antifungal activity against Candida parapsilosis ATCC 22019 at 35 degC after 48 hrs by broth microdilution test; format: functional; details: Lodderomyces parapsilosis, ATCC 22019, 48 h; for MFC: read-out: MFC; for MIC: read-out: MIC; how it was run: as §2
Candida albicans [6] = assay: Antifungal activity against fluconazole-resistant Candida albicans isolated from oropharyngeal or vaginal disease patient after 48 hrs by broth microdilution test; format: functional
Candida albicans [7] = assay: Antifungal activity against fluconazole-sensitive Candida albicans Fe40 at 35 degC after 48 hrs by broth microdilution test; format: functional; how it was run: as §2
Arthrodermataceae [8] = assay: Antifungal activity against dermatophytes at 28 degC after 5 days by broth microdilution test; details: for MFC: Arthrodermataceae
Candida albicans [9] = assay: Antifungal activity against Candida albicans ATCC 10261 at 35 degC after 48 to 96 hrs by broth microdilution test; format: functional; details: for MFC: Candida albicans, ATCC 10261, read-out: MFC
How it was run: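 Minimal fungicidal concentration for Candida. […] MFC is the lowest concentration allowing fewer than two colonies (99% killing).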

| SMILES | MIC (Arthrodermataceae [1]) [µg/mL] | MIC50 (Arthrodermataceae [1]) [µg/mL] | MIC90 (Arthrodermataceae [1]) [µg/mL] | CC50 at 24 h [2] [µM] | MIC (Candida albicans [3]) [µg/mL] | MIC50 (Candida albicans [3]) [µg/mL] | MIC90 (Candida albicans [3]) [µg/mL] | CC50 at 24 h [4] [µM] | MFC50 (Arthrodermataceae [5]) [µg/mL] | MFC (Candida parapsilosis) [µg/mL] | MIC (Candida parapsilosis) [µg/mL] | MIC (Candida albicans [6]) [µg/mL] | MIC (Candida albicans [7]) [µg/mL] | MFC90 (Arthrodermataceae [8]) [µg/mL] | MFC (Arthrodermataceae [8]) [µg/mL] | MFC50 (Candida albicans [9]) [µg/mL] | MFC90 (Candida albicans [9]) [µg/mL] | MFC (Candida albicans [9]) [µg/mL] |
| --- | --- | --- | --- | --- | --- | --- | --- | --- | --- | --- | --- | --- | --- | --- | --- | --- | --- | --- |
| Cc1ccc(OC(CCn2ccnc2)c2ccc(C)cc2)cc1 (stereo not drawn) | 8 (≈ 26.1 µM) | 8 (≈ 26.1 µM) | 8 (≈ 26.1 µM) | 263 | 4 (≈ 13.1 µM) | 4 (≈ 13.1 µM) | 4 (≈ 13.1 µM) | 191 | 32 (≈ 104 µM) | 8 (≈ 26.1 µM) | 2 (≈ 6.53 µM) | 4.8 (≈ 15.7 µM) | 4 (≈ 13.1 µM) | 32 (≈ 104 µM) | 30.4 (≈ 99.2 µM) | 16 (≈ 52.2 µM) | 32 (≈ 104 µM) | 20.5 (≈ 66.9 µM) |
| Clc1ccc(C(CCn2ccnc2)Oc2ccccc2Cl)cc1 (stereo not drawn) | – | – | – | 209 | 7.7 (≈ 22.2 µM) | 8 (≈ 23 µM) | 8 (≈ 23 µM) | 205 | – | 32 (≈ 92.2 µM) | 4 (≈ 11.5 µM) | 8 (≈ 23 µM) | 8 (≈ 23 µM) | – | – | 32 (≈ 92.2 µM) | 32 (≈ 92.2 µM) | 27 (≈ 77.8 µM) |
| Clc1ccc(OC(CCn2ccnc2)c2ccc(Cl)cc2)cc1 (stereo not drawn) | – | – | – | 327 | 5.5 (≈ 15.8 µM) | 4 (≈ 11.5 µM) | 8 (≈ 23 µM) | 265 | – | 8 (≈ 23 µM) | 4 (≈ 11.5 µM) | 8 (≈ 23 µM) | 4 (≈ 11.5 µM) | – | – | 16 (≈ 46.1 µM) | 32 (≈ 92.2 µM) | 21.5 (≈ 61.9 µM) |
| Cc1ccc(C(CCn2ccnc2)Oc2ccc(C)cc2Cl)cc1 (stereo not drawn) | – | – | – | 151 | 6.5 (≈ 19.1 µM) | 8 (≈ 23.5 µM) | 8 (≈ 23.5 µM) | 123 | – | 8 (≈ 23.5 µM) | 4 (≈ 11.7 µM) | – | – | – | – | 32 (≈ 93.9 µM) | 32 (≈ 93.9 µM) | 24 (≈ 70.4 µM) |
| Cc1ccc(C(CCn2ccnc2)Oc2cc(Cl)cc(Cl)c2)cc1 (stereo not drawn) | 5.6 (≈ 15.5 µM) | 4 (≈ 11.1 µM) | 8 (≈ 22.1 µM) | 160 | 11.9 (≈ 32.9 µM) | 16 (≈ 44.3 µM) | 16 (≈ 44.3 µM) | 98 | 16 (≈ 44.3 µM) | 8 (≈ 22.1 µM) | 1 (≈ 2.77 µM) | – | – | 16 (≈ 44.3 µM) | 14.4 (≈ 39.9 µM) | 16 (≈ 44.3 µM) | 64 (≈ 177 µM) | 34.6 (≈ 95.8 µM) |
